The values that follow come from PubChem BioAssay.

Experiment [1] is described as follows: Her2 expression decrease, cell viability multiplex – SKBR3 breast tumor cells, AlphaScreen, ATP viability, primary screen (AID 461;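 active = Her2 level under about 52% in both replicate screens, with viability over 70% of control, limit read from the data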;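 for Her2 level: lower value means less Her2 protein in the cells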;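 for viability: percent of carrier control wells set as 100% viability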). The conditions noted are these: SKBR3 Her2 protein level, 18-24 h, measured here: SKBR3 viability, ATP luminescence, at 10 µM. Background: In Alpha technology, singlet oxygen from a donor bead excites a nearby acceptor bead.
Experiment [2] deals with Receptor tyrosine-protein kinase erbB-2 (Homo sapiens) (UniProt P04626). Described as above. To be noted: 18-24 h, at 10 µM, stronger effect = lower value.
Sequence of Receptor tyrosine-protein kinase erbB-2 (Homo sapiens) (P04626 whole entry, looked up): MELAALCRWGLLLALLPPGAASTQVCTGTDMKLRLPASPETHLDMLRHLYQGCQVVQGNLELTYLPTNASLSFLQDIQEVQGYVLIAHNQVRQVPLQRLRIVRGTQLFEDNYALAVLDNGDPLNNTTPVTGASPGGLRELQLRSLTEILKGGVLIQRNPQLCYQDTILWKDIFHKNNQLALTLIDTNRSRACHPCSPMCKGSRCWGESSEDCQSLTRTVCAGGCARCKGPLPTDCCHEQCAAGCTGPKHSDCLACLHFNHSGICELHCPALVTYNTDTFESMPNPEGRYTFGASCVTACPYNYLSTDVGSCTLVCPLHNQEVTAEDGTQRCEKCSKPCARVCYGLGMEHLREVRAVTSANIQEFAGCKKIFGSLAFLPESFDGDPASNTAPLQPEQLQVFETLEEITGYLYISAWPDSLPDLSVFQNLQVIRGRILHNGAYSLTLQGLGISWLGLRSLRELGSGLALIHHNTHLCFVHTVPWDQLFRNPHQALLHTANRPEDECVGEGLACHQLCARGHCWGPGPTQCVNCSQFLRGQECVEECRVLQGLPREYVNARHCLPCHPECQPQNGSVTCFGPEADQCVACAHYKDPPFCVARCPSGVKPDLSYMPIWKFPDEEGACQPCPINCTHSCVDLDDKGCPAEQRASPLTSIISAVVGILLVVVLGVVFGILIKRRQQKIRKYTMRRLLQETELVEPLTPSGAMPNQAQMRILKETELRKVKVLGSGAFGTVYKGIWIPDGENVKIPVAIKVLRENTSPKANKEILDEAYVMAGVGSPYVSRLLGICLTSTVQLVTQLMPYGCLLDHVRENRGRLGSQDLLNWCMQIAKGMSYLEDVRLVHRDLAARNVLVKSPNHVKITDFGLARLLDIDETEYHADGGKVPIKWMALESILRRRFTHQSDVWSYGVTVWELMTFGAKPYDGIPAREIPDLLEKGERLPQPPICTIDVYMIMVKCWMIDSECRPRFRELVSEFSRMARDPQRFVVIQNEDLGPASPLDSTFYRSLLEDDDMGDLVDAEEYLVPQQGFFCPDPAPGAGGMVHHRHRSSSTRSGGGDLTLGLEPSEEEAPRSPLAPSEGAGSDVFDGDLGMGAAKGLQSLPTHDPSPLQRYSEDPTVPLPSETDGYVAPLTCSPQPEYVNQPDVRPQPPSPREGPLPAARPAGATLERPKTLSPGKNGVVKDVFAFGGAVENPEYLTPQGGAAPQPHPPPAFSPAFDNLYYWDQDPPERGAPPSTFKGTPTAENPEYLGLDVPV
The nature of experiment [3]: reduced viability of SK-BR-3 breast cancer cells – cell-based, 24 h, human, pilot screen (AID 572).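 Note: compound exposure lasted between 18 and 24 h rather than exactly 24 h; 100% = carrier-treated control wells.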 The conditions noted are these: SK-BR-3 viability, CellTiter-Glo luminescence, at 10 µM, stronger effect = lower value. (ATP-based viability assays read luminescence as a measure of living cells.)
The nature of experiment [4]: HUVEC growth inhibition – cell-based, human, primary screen (AID 575;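 active = viability at or below 30% in both replicate assays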;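 note: 100% = median of untreated cell wells with 0.1% DMSO on each plate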). The conditions noted are these: HUVEC proliferation, CellTiter-Glo luminescence, 72 h; at 10 µM; stronger effect = lower value. In a few lines:
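System: primary human umbilical vein endothelial cells; Quantity: 1250 endothelial cells in each well; Buffer or medium: supplemented EBM, 2% fetal bovine serum; Doses: one dose, 10 µM final, 0.1% DMSO; Incubation: 72 h compound incubation; Technique: ATP-based CellTiter-Glo luminescent read; Evaluation: percent of median DMSO-control luminescence; Controls: vehicle and MePR control wells.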

A short description of experiment [5]: H69AR cell proliferation blockers – human, duplicate replicates, primary screen (AID 580;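 active = viability at or under a set limit in both replicates, limit being median viability minus 3 SD, cut at about 48% in these data, passing the limit was not always enough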;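 note: 100% = mean luminescence of untreated wells and 0% = no signal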). To be noted: H69AR lung tumor cells viability, ATP luminescence, 72 h; at 10 µM; stronger effect = lower value.
The nature of experiment [6]: MRP1 drug-resistance reversers in H69AR cells – cell-based, doxorubicin co-treatment, pilot screen (AID 601;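 active = viability loss from added drug above about 55%, and viability with drug at most 40%, in both replicates, limit read from the data, passing the limit was not always enough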). The conditions noted are these: CellTiter-Glo, 72 h, at 10 µM; for differential viability (reversal): stronger effect = higher value.
Experiment [7] in a line: yeast transport mutant growth inhibition pilot in 384-well plates, post-Golgi transport modulator project (AID 636; in the data active = inhibition above about 31%). To be noted: absorbance 615 nm, about 18 h, stronger effect = higher value.
Experiment [8] in a line: growth suppression of yeast trafficking mutant, preliminary HTS, modulators of trafficking downstream of Golgi apparatus project, 1536-format plate, OD 615 nm (AID 637; in the data active = inhibition above about 30%). The conditions noted are these: yeast transport mutant growth, absorbance 615 nm, 18 h; stronger effect = higher value.
Where [9] appears, read: H69AR cells + 2 uM doxorubicin, measured here: viability with 2 uM doxorubicin, stronger effect = lower value.
[10] abbreviates: H69AR cells, compound alone cytotoxicity.

Activity calls are given as the source filed them.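 Rule for the calls, unless noted: active = viability at or below 10% of carrier control in both of two separate runs; inconclusive = viability at or below 10% in only one of the two runs; inactive = the rest.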

`Cc1csc(NC(=O)c2ccco2)n1`: the viability in experiment [1] is 102%; in experiment [3] it was 102% (inactive); in experiment [4] it was 82.9% (inactive); in experiment [5], 83.3% (inactive); in experiment [6] (setting [9]), 81.4%; in experiment [6] (setting [10]), 83.3%. The Her2 level in experiment [2] is 83.5% (inactive). Besides, the differential viability (reversal) in experiment [6] (H69AR cells + 2 uM doxorubicin) was 1.88% (inactive). For the same compound, the values for the inhibition in experiment [7] and in experiment [8] were -3.46% (inactive) and -5.5% (inactive), respectively.

In the case of `N#CCSc1nc(-c2ccccc2)cs1`, the viability was 86.5% in experiment [1]; 86.5% (inactive) in experiment [3]; 109% (inactive) in experiment [4]; 98% (inactive) in experiment [5]; 98.9% in experiment [6] (setting [9]); 98% in experiment [6] (setting [10]). In addition, the Her2 level in experiment [2] was 98.5% (inactive). The differential viability (reversal) in experiment [6] (H69AR cells + 2 uM doxorubicin) was -0.97% (inactive). Further, the results for the inhibition in experiment [7] and in experiment [8] were -1.71% (inactive) and 2.58% (inactive), respectively.

On to `CCCC(=O)Nc1cc(C)c(NC(=O)c2ccccn2)cn1`, for which the viability in experiment [1] was 90.5%; in experiment [3], 90.5% (inactive); in experiment [4] it was 92.2% (inactive); in experiment [5], 99.4% (inactive); in experiment [6] (setting [9]), 90.1%; in experiment [6] (setting [10]), 99.4%. The Her2 level in experiment [2] is 92.5% (inactive). Moreover, in experiment [6] (H69AR cells + 2 uM doxorubicin), the differential viability (reversal) is 9.38% (inactive). Moreover, the inhibition is -5.06% (inactive) in experiment [7] and -0.32% (inactive) in experiment [8].

As to `Cc1nc(C)c(C(=O)Nc2ccc(C)c(F)c2)o1`, the viability was 92% in experiment [1]; 92% (inactive) in experiment [3]; 117% (inactive) in experiment [4]; 94.8% (inactive) in experiment [5]; 79.3% in experiment [6] (setting [9]); 94.8% in experiment [6] (setting [10]). The Her2 level in experiment [2] is 80% (inactive). Also, in experiment [6] (H69AR cells + 2 uM doxorubicin), the differential viability (reversal) was 15.5% (inactive). The values for the inhibition in experiment [7] and in experiment [8] were -5.54% (inactive) and 1% (inactive), respectively.

As for `Cc1ccnc(NC(=O)CCC(=O)N(CC(=O)NC(C)(C)C)C2CCCC2)c1`, the viability in experiment [1] was 108%; in experiment [3] it was 108% (inactive); in experiment [4], 92.7% (inactive); in experiment [5], 93.2% (inactive); in experiment [6] (setting [9]), 92.6%; in experiment [6] (setting [10]) it was 93.2%. In addition, the Her2 level in experiment [2] is 99.5% (inactive). In addition, in experiment [6] (H69AR cells + 2 uM doxorubicin), the differential viability (reversal) was 0.62% (inactive). Besides, the results for the inhibition in experiment [7] and in experiment [8] were -4.94% (inactive) and 5.56% (inactive), respectively.

With `CC(=O)c1ccc(NC2OC(C)C(O)C(O)C2O)cc1` (stereo not given), the viability in experiment [1] was 121%; in experiment [3], 121% (inactive); in experiment [4] it was 100% (inactive); in experiment [5], 91.3% (inactive); in experiment [6] (setting [9]), 89.8%; in experiment [6] (setting [10]), 91.3%. Further, in experiment [2], the Her2 level was 112% (inactive). For the same compound, the differential viability (reversal) in experiment [6] (H69AR cells + 2 uM doxorubicin) was 1.54% (inactive). In addition, the values for the inhibition in experiment [7] and in experiment [8] were 2.24% (inactive) and -6.67% (inactive), respectively.

As to `C=CCn1c(COc2ccccc2)nnc1SCC(=O)C(C)(C)C`, the viability in experiment [1] is 78%; in experiment [3] it was 78% (inactive); in experiment [4], 102% (inactive); in experiment [5], 97.8% (inactive); in experiment [6] (setting [9]), 92.6%; in experiment [6] (setting [10]) it was 97.8%. In addition, the Her2 level in experiment [2] is 107% (inactive). Further, the differential viability (reversal) in experiment [6] (H69AR cells + 2 uM doxorubicin) was 5.13% (inactive). Besides, the inhibition was -1.95% (inactive) in experiment [7] and -4.67% (inactive) in experiment [8].

`Cc1oc2c(CN3CCCC3)c(O)ccc2c(=O)c1-c1ccccc1`: the viability in experiment [1] is 88.5%; in experiment [3], 88.5% (inactive); in experiment [4], 80.1% (inactive); in experiment [5] it was 89% (inactive); in experiment [6] (setting [9]), 86%; in experiment [6] (setting [10]) it was 89%. In addition, the Her2 level in experiment [2] was 82% (inactive). Besides, the differential viability (reversal) in experiment [6] (H69AR cells + 2 uM doxorubicin) is 2.93% (inactive). Also, the inhibition in experiment [7] was -4.34% (inactive); in experiment [8] it was 0.48% (inactive).

On to `COc1ccc(-c2ccc(-c3nnc(-c4ccncc4)o3)cc2)cc1`, for which the viability is 130% in experiment [1]; 130% (inactive) in experiment [3]; 119% (inactive) in experiment [4]; 96.3% (inactive) in experiment [5]; 89.5% in experiment [6] (setting [9]); 96.3% in experiment [6] (setting [10]). Also, the Her2 level in experiment [2] is 103% (inactive). Further, in experiment [6] (H69AR cells + 2 uM doxorubicin), the differential viability (reversal) is 6.73% (inactive). The inhibition in experiment [7] is -5.87% (inactive); in experiment [8] it was 0% (inactive).

As for `O=C(c1ccccc1Cl)N1CCc2ccccc2C1`, the viability in experiment [1] was 97%; in experiment [3], 97% (inactive); in experiment [4] it was 97.1% (inactive); in experiment [5] it was 83% (inactive); in experiment [6] (setting [9]), 81.5%; in experiment [6] (setting [10]) it was 83%. In addition, the Her2 level in experiment [2] is 75% (inactive). For the same compound, in experiment [6] (H69AR cells + 2 uM doxorubicin), the differential viability (reversal) was 1.55% (inactive). Also, the inhibition in experiment [7] was -8.49% (inactive); in experiment [8], -5.4% (inactive).

With `CCOc1ccc2ccccc2c1C(=O)N1CCN(c2ccccc2)CC1`, the viability in experiment [1] is 95%; in experiment [3] it was 95% (inactive); in experiment [4], 47.3% (inactive); in experiment [5], 9.8% (active); in experiment [6] (setting [9]), 66.8%; in experiment [6] (setting [10]) it was 9.8%. The Her2 level in experiment [2] was 83.5% (inactive). Moreover, the differential viability (reversal) in experiment [6] (H69AR cells + 2 uM doxorubicin) is -57% (inactive). Also, the figures for the inhibition in experiment [7] and in experiment [8] were -2.8% (inactive) and -10.6% (inactive), respectively.

Take `c1ccc(CNc2c3c(nc4ncnn24)CCCC3)nc1`: the viability in experiment [1] is 95.5%; in experiment [3], 95.5% (inactive); in experiment [4], 109% (inactive); in experiment [5] it was 85.2% (inactive); in experiment [6] (setting [9]), 89.5%; in experiment [6] (setting [10]), 85.2%. Moreover, the Her2 level in experiment [2] was 83.5% (inactive). Besides, the differential viability (reversal) in experiment [6] (H69AR cells + 2 uM doxorubicin) was -4.29% (inactive). For the same compound, the inhibition in experiment [7] is -5.34% (inactive); in experiment [8], -3.33% (inactive).

`O=C(OCc1nnc(-c2ccccc2)o1)c1ccc(S(=O)(=O)NCc2ccco2)cc1`: the viability in experiment [1] was 99.5%; in experiment [3] it was 99.5% (inactive); in experiment [4] it was 99.6% (inactive); in experiment [5] it was 53.6% (inactive); in experiment [6] (setting [9]), 60.3%; in experiment [6] (setting [10]), 53.6%. The Her2 level in experiment [2] is 98% (inactive). Moreover, the differential viability (reversal) in experiment [6] (H69AR cells + 2 uM doxorubicin) is -6.69% (inactive). The inhibition was -4.87% (inactive) in experiment [7] and -6.36% (inactive) in experiment [8].

For `C=CCn1c(=O)/c(=C/c2ccc(O)cc2)s/c1=C(/C#N)c1nnc2n1CCCCC2`, the viability in experiment [1] was 93.5%; in experiment [3] it was 93.5% (inactive); in experiment [4], 83.4% (inactive); in experiment [5], 85.5% (inactive); in experiment [6] (setting [9]), 77%; in experiment [6] (setting [10]), 85.5%. The Her2 level in experiment [2] is 103% (inactive). In experiment [6] (H69AR cells + 2 uM doxorubicin), the differential viability (reversal) was 8.51% (inactive). The results for the inhibition in experiment [7] and in experiment [8] were -5.27% (inactive) and -2.83% (inactive), respectively.

Take `Cc1onc(-c2ccccc2)c1C(=O)Nc1ccnn1C1CCCCC1`: the viability in experiment [1] was 99.5%; in experiment [3], 99.5% (inactive); in experiment [4], 91.3% (inactive); in experiment [5], 90.6% (inactive); in experiment [6] (setting [9]), 95.3%; in experiment [6] (setting [10]) it was 90.6%. For the same compound, in experiment [2], the Her2 level is 97.5% (inactive). Moreover, the differential viability (reversal) in experiment [6] (H69AR cells + 2 uM doxorubicin) is -4.68% (inactive). For the same compound, the inhibition in experiment [7] is -5.6% (inactive); in experiment [8] it was -2.95% (inactive).

A word on the viability: it is a read-out of living cells in per cent, often relative to untreated cells. What is called inhibition is the drop in the measured response relative to a control, in per cent.
